≈ marks a conversion by molar mass, not a printed value. Calls of active or inactive are those of the source. The rule behind the calls is not given here.
Assays:
[1] = AUC (0 to t) in Balb/c mouse at 3 mg/kg, iv measured up to 24 hrs by LC-MS/MS analysis; assay type: ADME, organism-based; design: dose 3 mg/kg, time <=24; conditions: in vivo
How it was run: (§1)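 Intravenous dosing in male Balb/c mice, fed ad libitum. Tail-vein blood sampled into heparinized tubes at 0.17, 0.5, 1, 3, 5, 7, 9 and 24 h, frozen at −80 °C. Blood extracted by acetonitrile protein precipitation with internal standard; LC−MS/MS quantitation, LOQ 2 ng/mL. Noncompartmental analysis based on curve stripping.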

Plasmodium falciparum [2] = assay: Antimalarial activity against asexual blood stage drug-sensitive Plasmodium falciparum NF54 infected in erythrocytes assessed as reduction in parasitemia incubated up to 72 hrs by [3H]hypoxanthine incorporation assay; assay type: functional, organism-based
How it was run: (§2)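 [³H]-Hypoxanthine incorporation assay (modified) on asexual blood-stage P. falciparum in vitro. IC₅₀ values are means of ≥2 independent experiments.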

Hemozoin [3] = assay: Inhibition of beta-hematin formation […] incubated for 5 hrs by NP40 detergent-mediated assay
How it was run: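 Cell-free β-hematin formation assay in NP-40 (305.5 μM) lipid-mimic medium. Compounds from 20 mM stock serially diluted across wells, in duplicate. Hematin suspended in 1 M acetate buffer pH 4.8; plates incubated ~5 h at 37 °C. Then pyridine solution (with HEPES pH 7.4) and acetone added; absorbance at 405 nm. IC₅₀ by curve fit.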

[4] = AUC (0 to t) in Balb/c mouse at 10 mg/kg, po measured up to 24 hrs by LC-MS/MS analysis; assay type: ADME, organism-based; design: dose 10 mg/kg, time <=24; conditions: in vivo
How it was run: (§3)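 Male Balb/c mice, not fasted, food and water ad libitum; single oral dose. Tail-vein blood into heparinized tubes at 0.5, 1, 3, 5, 7, 9 and 24 h, stored at −80 °C. Whole blood protein-precipitated with acetonitrile containing internal standard, analyzed by LC−MS/MS (LOQ 2 ng/mL). Parameters by noncompartmental analysis with curve stripping. Mean of three mice per point.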

[5] = Volume of distribution in Balb/c mouse at 3 mg/kg, iv measured up to 24 hrs by LC-MS/MS analysis; assay type: ADME, organism-based; conditions: in vivo; how it was run: as §1
[6] = Kinetic solubility of the compound in pH 6.5 incubated for 24 hrs by HPLC-DAD analysis; assay type: physicochemical; conditions: buffer, read-out: Kinetic_solubility
How it was run: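 Miniaturized shake-flask method. 10 mM DMSO stock dried down, phosphate buffer pH 6.5 added, shaken 24 h at 25 °C. Centrifuged 3500g for 15 min; supernatant analyzed by HPLC-DAD against 10−220 μM DMSO calibration curve. Reserpine, hydrocortisone and MMV390048 as controls.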

[7] = Volume of distribution at steady state in Balb/c mouse at 3 mg/kg, iv measured up to 24 hrs by LC-MS/MS analysis; assay type: ADME, organism-based; conditions: in vivo, read-out: Vdss; how it was run: as §1
[8] = Cmax in Balb/c mouse at 10 mg/kg, po measured up to 24 hrs by LC-MS/MS analysis; assay type: ADME, organism-based; design: route oral, dose 10 mg/kg, time <=24; conditions: in vivo; how it was run: as §3
[9] = Oral bioavailability in Balb/c mouse at 10 mg/kg measured up to 24 hrs by LC-MS/MS analysis; assay type: ADME, organism-based; conditions: in vivo; how it was run: as §3
Plasmodium falciparum [10] = assay: Antiplasmodial activity against […] Plasmodium falciparum NF54 early gametocytes transfected with GFP-Luc […] at 5 uM incubated for 48 hrs by microscopy based luciferase reporter gene assay relative to control; assay type: functional
How it was run: (§4)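 NF54-Pfs16-GFP-Luc gametocytes, assays set up day 5 (early, stage II/III) or day 10 (late, stage IV/V). Culture at 2−3% gametocytemia, 1.5% hematocrit, 48 h drug exposure at 37 °C under 90% N₂/5% O₂/5% CO₂. Lysates mixed with luciferin; bioluminescence read with 10 s integration. Dual-point: one biological repeat in technical triplicate. Methylene blue (5 μM) reference.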

Plasmodium falciparum [11] = assay: Antimalarial activity against asexual blood stage multi drug-resistant Plasmodium falciparum K1 infected in erythrocytes assessed as reduction in parasitemia incubated up to 72 hrs by [3H]hypoxanthine incorporation assay; assay type: functional, organism-based; how it was run: as §2
Plasmodium berghei = assay: Antimalarial activity against GFP-transfected Plasmodium berghei ANKA infected in NMRI mouse model assessed as reduction in parasitemia at 50 mg/kg, po dosed 4 times relative to control; assay type: functional; design: scale not given: the % may be the effect or the level left
How it was run: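 Mice (n = 3) infected with GFP-transfected P. berghei ANKA. Compound in 70% Tween-80/30% ethanol, diluted 10-fold in water, given orally at 4, 24, 48 and 72 h post-infection. Blood taken day 4 (96 h); parasitemia by flow cytometry, detection limit 0.1%. Activity = difference in mean % parasitemia between control and treated, as % of control.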

[12] = Metabolic stability in mouse liver microsomes assessed as compound remaining at 1 uM incubated for 30 mins by LC-MS/MS analysis; assay type: ADME, Microsome; conditions: read-out: Stabilty
How it was run: (§5)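 Single-point design: 1 μM compound with 0.4 mg/mL liver microsomes in 0.1 M phosphate buffer pH 7.4 for 30 min. Quenched with ice-cold acetonitrile containing carbamazepine internal standard, centrifuged, analyzed by LC−MS/MS. Percent remaining from internal-standard-corrected peak areas at 30 min versus 0 min. Propranolol, midazolam and MMV390048 as controls.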

[13] = Selectivity index, ratio of IC50 for Cytotoxicity against CHO cells assessed as inhibition of cell viability by MTT assay to IC50 for antimalarial activity against asexual blood stage Plasmodium falciparum NF54 assessed as reduction in parasitemia incubated up to 72 hrs by [3H]hypoxanthine incorporation assay; assay type: toxicity, cell-based; conditions: hamster, read-out: Selectivity Index
How it was run: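 Selectivity index is IC₅₀(CHO)/IC₅₀(NF54). […] IC₅₀ came from nonlinear dose-response fitting. Parasite IC₅₀ came from the [³H]-hypoxanthine assay.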

Plasmodium falciparum [14] = assay: Antiplasmodial activity against […] Plasmodium falciparum NF54 early gametocytes transfected with GFP-Luc […] at 1 uM incubated for 48 hrs by microscopy based luciferase reporter gene assay relative to control; assay type: functional; how it was run: as §4
[15] = Metabolic stability in human liver microsomes assessed as compound remaining at 1 uM incubated for 30 mins by LC-MS/MS analysis; assay type: ADME, Microsome; conditions: read-out: Stabilty; how it was run: as §5
Plasmodium falciparum [16] = assay: Antiplasmodial activity against […] Plasmodium falciparum NF54 late gametocytes transfected with GFP-Luc […] at 1 uM incubated for 48 hrs by microscopy based luciferase reporter gene assay relative to control; assay type: functional; how it was run: as §4
Plasmodium falciparum [17] = assay: Antiplasmodial activity against […] Plasmodium falciparum NF54 late gametocytes transfected with GFP-Luc […] at 5 uM incubated for 48 hrs by microscopy based luciferase reporter gene assay relative to control; assay type: functional; how it was run: as §4
[18] = Clearance in Balb/c mouse at 3 mg/kg, iv measured up to 24 hrs by LC-MS/MS analysis; assay type: ADME, organism-based; conditions: in vivo; how it was run: as §1
Hemozoin [19] = assay: Inhibition of Beta-hematin in early ring stage Plasmodium falciparum parasitized red blood cells assessed as hemozoin formation formation after 32 hrs by Giemsa staining based haemocytometric counting method
CHO = assay: Cytotoxicity against CHO cells assessed as inhibition of cell viability by MTT assay; assay type: cell-based; conditions: Cricetulus griseus
[20] = Resistance index, ratio of IC50 for antimalarial activity against asexual blood stage multi drug-resistant Plasmodium falciparum K1 to IC50 for antimalarial activity against asexual blood stage drug-sensitive Plasmodium falciparum NF54; assay type: functional
How it was run: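 Resistance index is IC₅₀(K1)/IC₅₀(NF54). Both IC₅₀s came from the [³H]-hypoxanthine incorporation assay, as means of ≥2 independent experiments.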

[21] = Tmax in Balb/c mouse at 10 mg/kg, po measured up to 24 hrs by LC-MS/MS analysis; assay type: ADME, organism-based; conditions: in vivo; how it was run: as §3
[22] = Metabolic stability in rat liver microsomes assessed as compound remaining at 1 uM incubated for 30 mins by LC-MS/MS analysis; assay type: ADME, Microsome; conditions: read-out: Stabilty; how it was run: as §5

SMILES: CCNCc1cc(Cl)cc(Nc2nc3cc(F)c(F)cc3[nH]2)c1O
- AUCt [1]: 65 µmol·min/L
- IC50 (Plasmodium falciparum [2]): 250 nM
- IC50 (Hemozoin [3]): 7150 nM
- AUCt [4]: 11 µmol·min/L
- Vd [5]: 96 L/kg
- solubility kinetic at 24 h [6]: 12 µM (≈ 4.23 µg/mL)
- Vd [7]: 58 L/kg
- Cmax [8]: 26 nM
- bioavailability [9]: 5%
- inhibition at 5 µM (Plasmodium falciparum [10]): 35%
- IC50 (Plasmodium falciparum [11]): 780 nM
- Activity (Plasmodium berghei): <40%
- remaining at 0.5 h, 1 µM [12]: 98%
- selectivity ratio at 72 h [13]: > 200
- inhibition at 1 µM (Plasmodium falciparum [14]): 0%
- remaining at 0.5 h, 1 µM [15]: > 99%
- inhibition at 1 µM (Plasmodium falciparum [16]): 0%
- inhibition at 5 µM (Plasmodium falciparum [17]): 0%
- clearance [18]: 151 mL/min/kg
- Activity (Hemozoin [19]): Active
- IC50 (CHO): > 50000 nM
- Ratio IC50 [20]: 3.12
- Tmax [21]: 42 min
- remaining at 0.5 h, 1 µM [22]: > 99%

Source: ChEMBL document CHEMBL4834426, “Antimalarial Benzimidazole Derivatives Incorporating Phenolic Mannich Base Side Chains Inhibit Microtubule and Hemozoin Formation: Structure-Activity Relationship and In Vivo Oral Efficacy Studies” (J Med Chem, 2021)
